Test results as given in ChEMBL document CHEMBL1138533 (Antimicrob Agents Chemother, 2007).

Key:
Type in all cases: ADME, organism-based
[1] = Unbound drug concentration in beta lactamase-positive Haemophilus influenzae pharmacokinetic simulation model dosed as amoxicillin-clavulanic acid at simulated human serum concentration of 2000/125 mg, po bid after 1.5 hr
Summary of the method: (§1)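 Two-compartment hollow-fibre dynamic model at 37°C, Haemophilus test medium; total or free serum profiles of oral bid regimens simulated over 48 h by computer-controlled peristaltic dilution. […] Parameters from noncompartmental analysis: Cmax/Tmax observed, AUC0-24 by linear-log trapezoidal rule. Triplicate.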

[2] = Tmax in beta lactamase-negative Haemophilus influenzae pharmacokinetic simulation model dosed as amoxicillin-clavulanic acid at simulated human serum concentration of 2000/125 mg, po bid after 48 hrs; summary of the method: as §1
[3] = AUC (0 to 24 hrs) in beta lactamase-positive Haemophilus influenzae pharmacokinetic simulation model dosed as amoxicillin-clavulanic acid at simulated human serum concentration of 2000/125 mg, po bid after 48 hrs
[4] = Unbound drug concentration in beta lactamase-negative Haemophilus influenzae pharmacokinetic simulation model dosed as amoxicillin-clavulanic acid at simulated human serum concentration of 2000/125 mg, po bid after 8 hrs; summary of the method: as §1
[5] = Cmax in beta lactamase-positive Haemophilus influenzae pharmacokinetic simulation model dosed as amoxicillin-clavulanic acid at simulated human serum concentration of 2000/125 mg, po bid after 48 hrs
[6] = fAUC (0 to 24 hrs) in beta lactamase-positive Haemophilus influenzae pharmacokinetic simulation model dosed as amoxicillin-clavulanic acid at simulated human serum concentration of 2000/125 mg, po bid after 48 hrs; conditions: in vivo; summary of the method: as §1
[7] = Unbound drug concentration in beta lactamase-positive Haemophilus influenzae pharmacokinetic simulation model dosed as amoxicillin-clavulanic acid at simulated human serum concentration of 2000/125 mg, po bid after 4 hrs; summary of the method: as §1
[8] = Drug concentration in beta lactamase-positive Haemophilus influenzae pharmacokinetic simulation model dosed as amoxicillin-clavulanic acid at simulated human serum concentration of 2000/125 mg, po bid after 3 hrs; conditions: in vivo
[9] = Unbound drug concentration in beta lactamase-positive Haemophilus influenzae pharmacokinetic simulation model dosed as amoxicillin-clavulanic acid at simulated human serum concentration of 2000/125 mg, po bid after 8 hrs; conditions: in vivo; summary of the method: as §1
[10] = Unbound drug concentration in beta lactamase-negative Haemophilus influenzae pharmacokinetic simulation model dosed as amoxicillin-clavulanic acid at simulated human serum concentration of 2000/125 mg, po bid after 12 hrs; summary of the method: as §1
[11] = fCmax in beta lactamase-positive Haemophilus influenzae pharmacokinetic simulation model dosed as amoxicillin-clavulanic acid at simulated human serum concentration of 2000/125 mg, po bid after 48 hrs; conditions: in vivo; summary of the method: as §1
[12] = AUC (0 to 24 hrs) in beta lactamase-negative Haemophilus influenzae pharmacokinetic simulation model dosed as amoxicillin-clavulanic acid at simulated human serum concentration of 2000/125 mg, po bid after 48 hrs
[13] = Unbound drug concentration in beta lactamase-negative Haemophilus influenzae pharmacokinetic simulation model dosed as amoxicillin-clavulanic acid at simulated human serum concentration of 2000/125 mg, po bid after 10 hrs; summary of the method: as §1
[14] = Drug concentration in beta lactamase-negative Haemophilus influenzae pharmacokinetic simulation model dosed as amoxicillin-clavulanic acid at simulated human serum concentration of 2000/125 mg, po bid after 1 hr
[15] = fTmax in beta lactamase-negative Haemophilus influenzae pharmacokinetic simulation model dosed as amoxicillin-clavulanic acid at simulated human serum concentration of 2000/125 mg, po bid after 48 hrs; conditions: read-out: fTmax; summary of the method: as §1
[16] = Drug concentration in beta lactamase-positive Haemophilus influenzae pharmacokinetic simulation model dosed as amoxicillin-clavulanic acid at simulated human serum concentration of 2000/125 mg, po bid after 12 hrs; conditions: in vivo
[17] = Unbound drug concentration in beta lactamase-negative Haemophilus influenzae pharmacokinetic simulation model dosed as amoxicillin-clavulanic acid at simulated human serum concentration of 2000/125 mg, po bid after 4 hrs; summary of the method: as §1
[18] = Drug concentration in beta lactamase-positive Haemophilus influenzae pharmacokinetic simulation model dosed as amoxicillin-clavulanic acid at simulated human serum concentration of 2000/125 mg, po bid after 6 hrs; conditions: in vivo
[19] = Drug concentration in beta lactamase-negative Haemophilus influenzae pharmacokinetic simulation model dosed as amoxicillin-clavulanic acid at simulated human serum concentration of 2000/125 mg, po bid after 10 hrs; conditions: in vivo
[20] = Unbound drug concentration in beta lactamase-positive Haemophilus influenzae pharmacokinetic simulation model dosed as amoxicillin-clavulanic acid at simulated human serum concentration of 2000/125 mg, po bid after 6 hrs; conditions: in vivo; summary of the method: as §1
[21] = Unbound drug concentration in beta lactamase-positive Haemophilus influenzae pharmacokinetic simulation model dosed as amoxicillin-clavulanic acid at simulated human serum concentration of 2000/125 mg, po bid after 1 hr; summary of the method: as §1
[22] = Unbound drug concentration in beta lactamase-negative Haemophilus influenzae pharmacokinetic simulation model dosed as amoxicillin-clavulanic acid at simulated human serum concentration of 2000/125 mg, po bid after 3 hrs; summary of the method: as §1
[23] = Unbound drug concentration in beta lactamase-positive Haemophilus influenzae pharmacokinetic simulation model dosed as amoxicillin-clavulanic acid at simulated human serum concentration of 2000/125 mg, po bid after 10 hrs; conditions: in vivo; summary of the method: as §1
[24] = Drug concentration in beta lactamase-negative Haemophilus influenzae pharmacokinetic simulation model dosed as amoxicillin-clavulanic acid at simulated human serum concentration of 2000/125 mg, po bid after 2 hrs; conditions: in vivo
[25] = Half life of free unbound fraction in beta lactamase-negative Haemophilus influenzae pharmacokinetic simulation model dosed as amoxicillin-clavulanic acid at simulated human serum concentration of 2000/125 mg, po bid after 48 hrs; conditions: read-out: ft1/2 (converted)
[26] = Unbound drug concentration in beta lactamase-negative Haemophilus influenzae pharmacokinetic simulation model dosed as amoxicillin-clavulanic acid at simulated human serum concentration of 2000/125 mg, po bid after 2 hrs; summary of the method: as §1
[27] = Unbound drug concentration in beta lactamase-negative Haemophilus influenzae pharmacokinetic simulation model dosed as amoxicillin-clavulanic acid at simulated human serum concentration of 2000/125 mg, po bid after 6 hrs; summary of the method: as §1
[28] = Unbound drug concentration in beta lactamase-negative Haemophilus influenzae pharmacokinetic simulation model dosed as amoxicillin-clavulanic acid at simulated human serum concentration of 2000/125 mg, po bid after 1.5 hr; summary of the method: as §1
[29] = Unbound drug concentration in beta lactamase-positive Haemophilus influenzae pharmacokinetic simulation model dosed as amoxicillin-clavulanic acid at simulated human serum concentration of 2000/125 mg, po bid after 2 hrs; conditions: in vivo; summary of the method: as §1
[30] = Half life in beta lactamase-negative Haemophilus influenzae pharmacokinetic simulation model dosed as amoxicillin-clavulanic acid at simulated human serum concentration of 2000/125 mg, po bid after 48 hrs
[31] = Unbound drug concentration in beta lactamase-positive Haemophilus influenzae pharmacokinetic simulation model dosed as amoxicillin-clavulanic acid at simulated human serum concentration of 2000/125 mg, po bid after 12 hrs; conditions: in vivo; summary of the method: as §1
[32] = Unbound drug concentration in beta lactamase-positive Haemophilus influenzae pharmacokinetic simulation model dosed as amoxicillin-clavulanic acid at simulated human serum concentration of 2000/125 mg, po bid after 3 hrs; conditions: in vivo; summary of the method: as §1
[33] = Cmax in beta lactamase-negative Haemophilus influenzae pharmacokinetic simulation model dosed as amoxicillin-clavulanic acid at simulated human serum concentration of 2000/125 mg, po bid after 48 hrs
[34] = fCmax in beta lactamase-negative Haemophilus influenzae pharmacokinetic simulation model dosed as amoxicillin-clavulanic acid at simulated human serum concentration of 2000/125 mg, po bid after 48 hrs; conditions: in vivo; summary of the method: as §1
[35] = Drug concentration in beta lactamase-positive Haemophilus influenzae pharmacokinetic simulation model dosed as amoxicillin-clavulanic acid at simulated human serum concentration of 2000/125 mg, po bid after 10 hrs
[36] = Unbound drug concentration in beta lactamase-negative Haemophilus influenzae pharmacokinetic simulation model dosed as amoxicillin-clavulanic acid at simulated human serum concentration of 2000/125 mg, po bid after 1 hr; summary of the method: as §1
[37] = fAUC (0 to 24 hrs) in beta lactamase-negative Haemophilus influenzae pharmacokinetic simulation model dosed as amoxicillin-clavulanic acid at simulated human serum concentration of 2000/125 mg, po bid after 48 hrs; conditions: in vivo; summary of the method: as §1
[38] = Drug concentration in beta lactamase-positive Haemophilus influenzae pharmacokinetic simulation model dosed as amoxicillin-clavulanic acid at simulated human serum concentration of 2000/125 mg, po bid after 4 hrs; conditions: in vivo
[39] = Drug concentration in beta lactamase-positive Haemophilus influenzae pharmacokinetic simulation model dosed as amoxicillin-clavulanic acid at simulated human serum concentration of 2000/125 mg, po bid after 1 hr; conditions: in vivo
[40] = Drug concentration in beta lactamase-negative Haemophilus influenzae pharmacokinetic simulation model dosed as amoxicillin-clavulanic acid at simulated human serum concentration of 2000/125 mg, po bid after 3 hrs; conditions: in vivo
[41] = Protein binding in beta lactamase-negative Haemophilus influenzae pharmacokinetic simulation model dosed as amoxicillin-clavulanic acid at simulated human serum concentration of 2000/125 mg, po bid after 48 hrs; conditions: read-out: PB (converted)

**Q.** What does the source list for `CC1(C)S[C@@H]2[C@H](NC(=O)[C@H](N)c3ccc(O)cc3)C(=O)N2[C@H]1C(=O)O` [AMOXICILLIN]?
**A.** Drug uptake [1]: 13.3 µg/mL; Tmax [2]: 1.5 h; AUC at 24 h [3]: 48700 ng·h/mL; Drug uptake [4]: 1.7 µg/mL; Cmax [5]: 17400 ng/mL; fAUC [6]: 22.5 µg·h/mL; Drug uptake [7]: 0.8 µg/mL; Drug uptake [8]: 10.5 µg/mL; Drug uptake [9]: < 0.03 µg/mL; Drug uptake [10]: 0.3 µg/mL; fCmax [11]: 13.3 µg/mL; AUC at 24 h [12]: 73100 ng·h/mL; Drug uptake [13]: 0.6 µg/mL; Drug uptake [14]: 11.6 µg/mL; Tmax [15]: 1.5 h; Drug uptake [16]: < 0.03 µg/mL; Drug uptake [17]: 8.2 µg/mL; Drug uptake [18]: 2.1 µg/mL; Drug uptake [19]: 0.8 µg/mL; Drug uptake [20]: < 0.03 µg/mL; Drug uptake [21]: 9.9 µg/mL; Drug uptake [22]: 10.1 µg/mL; Drug uptake [23]: < 0.03 µg/mL; Drug uptake [24]: 15.5 µg/mL; half-life [25]: 84 min; Drug uptake [26]: 11.8 µg/mL; Drug uptake [27]: 5 µg/mL; Drug uptake [28]: 13.6 µg/mL; Drug uptake [29]: 7.8 µg/mL; half-life [30]: 78 min; Drug uptake [31]: < 0.03 µg/mL; Drug uptake [32]: 2.9 µg/mL; Cmax [33]: 17200 ng/mL; fCmax [34]: 13.6 µg/mL; Drug uptake [35]: < 0.03 µg/mL; Drug uptake [36]: 10.4 µg/mL; fAUC [37]: 60.7 µg·h/mL; Drug uptake [38]: 5.5 µg/mL; Drug uptake [39]: 11.6 µg/mL

**Q.** With `O=C(O)[C@H]1/C(=C/CO)O[C@@H]2CC(=O)N21` [CLAVULANIC ACID] as the compound, how does the Drug uptake [1] read?
**A.** 1.4 µg/mL

**Q.** What about the Tmax [2] of the same compound?
**A.** 1.5 h

**Q.** What about the AUC at 24 h [3] of the same compound?
**A.** 4500 ng·h/mL

**Q.** What about the Drug uptake [40] of the same compound?
**A.** 0.7 µg/mL

**Q.** What about the Drug uptake [4] of the same compound?
**A.** < 0.03 µg/mL

**Q.** And the Cmax [5]?
**A.** 2100 ng/mL

**Q.** What about the fAUC [6] of the same compound?
**A.** 2.8 µg·h/mL

**Q.** What about the Drug uptake [7] of the same compound?
**A.** 0.1 µg/mL

**Q.** What about the Drug uptake [8] of the same compound?
**A.** 0.7 µg/mL

**Q.** And the Drug uptake [9]?
**A.** < 0.03 µg/mL

**Q.** What about the Drug uptake [10] of the same compound?
**A.** < 0.03 µg/mL

**Q.** What about the fCmax [11] of the same compound?
**A.** 1.4 µg/mL

**Q.** And the AUC at 24 h [12]?
**A.** 4700 ng·h/mL

**Q.** And the Drug uptake [13]?
**A.** < 0.03 µg/mL

**Q.** And the Drug uptake [14]?
**A.** 1.3 µg/mL

**Q.** What about the Tmax [15] of the same compound?
**A.** 1.5 h

**Q.** What about the Drug uptake [16] of the same compound?
**A.** < 0.03 µg/mL

**Q.** And the Drug uptake [17]?
**A.** 0.2 µg/mL

**Q.** What about the Drug uptake [18] of the same compound?
**A.** 0.1 µg/mL

**Q.** What about the Drug uptake [19] of the same compound?
**A.** < 0.03 µg/mL

**Q.** What about the Drug uptake [20] of the same compound?
**A.** 0.1 µg/mL

**Q.** And the Drug uptake [21]?
**A.** 0.9 µg/mL

**Q.** And the Drug uptake [22]?
**A.** 0.5 µg/mL

**Q.** What about the Drug uptake [23] of the same compound?
**A.** < 0.03 µg/mL

**Q.** And the Drug uptake [24]?
**A.** 1.4 µg/mL

**Q.** And the half-life [25]?
**A.** 60 min

**Q.** What about the Drug uptake [26] of the same compound?
**A.** 1 µg/mL

**Q.** What about the fraction unbound at 48 h [41] of the same compound?
**A.** 0.75

**Q.** What about the Drug uptake [27] of the same compound?
**A.** 0.1 µg/mL

**Q.** And the Drug uptake [28]?
**A.** 1.5 µg/mL

**Q.** What about the Drug uptake [29] of the same compound?
**A.** 1 µg/mL

**Q.** What about the half-life [30] of the same compound?
**A.** 60 min

**Q.** What about the Drug uptake [31] of the same compound?
**A.** < 0.03 µg/mL

**Q.** What about the Drug uptake [32] of the same compound?
**A.** 0.4 µg/mL

**Q.** What about the Cmax [33] of the same compound?
**A.** 2100 ng/mL

**Q.** And the fCmax [34]?
**A.** 1.5 µg/mL

**Q.** What about the Drug uptake [35] of the same compound?
**A.** < 0.03 µg/mL

**Q.** What about the Drug uptake [36] of the same compound?
**A.** 0.9 µg/mL

**Q.** And the fAUC [37]?
**A.** 2.9 µg·h/mL

**Q.** What about the Drug uptake [38] of the same compound?
**A.** 0.4 µg/mL

**Q.** And the Drug uptake [39]?
**A.** 1.2 µg/mL
